Results from ChEMBL document CHEMBL1157378, “Role for cell density in antifungal drug resistance in Candida albicans biofilms” (2007).
≈ marks a conversion by molar mass, not a printed value.

How the values were obtained:
Assay type in all cases: functional
[1] = system: Candida albicans; experiment: Antimicrobial activity against Candida albicans SC5314 at planktonic cell density of 10^3 cells/ml after 24 hrs by XTT assay; details: SC5314, 24 h
Outline: (§1)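 Planktonic yeast grown in YNB with 50 mM glucose at room temperature with shaking, subcultured to about 2 x 10^8 cells/ml, then washed and resuspended in MOPS-buffered RPMI 1640 with L-glutamine at the stated density. 100 µl of cells was mixed with 100 µl of a twofold drug series (prepared at 1,024 to 0.0313 µg/ml) and incubated for 24 h at 37°C. Read-out was XTT with 1 µM menadione at 37°C, absorbance at 490 nm.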

[2] = system: Candida albicans; experiment: Antimicrobial activity against Candida albicans SC5314 at planktonic cell density of 10^8 cells/ml after 24 hrs by XTT assay; details: SC5314, 24 h; outline: as §1
[3] = system: Candida albicans; experiment: Antimicrobial activity against Candida albicans SC5314 dissociated biofilms at cell density of 10^3 cells/ml after 24 hrs by XTT assay; details: SC5314, 24 h
Outline: (§2)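 Polystyrene-well biofilms (48 h, 37°C) washed, then broken up in 100 µl RPMI by scraping and aspiration. Cells used undiluted (about 2 x 10^8 cells/ml equivalent) or adjusted by A600 against a hemacytometer-calibrated yeast standard curve. Drug exposure at 37°C for 48 h (caspofungin 24 h), then XTT/menadione read at 490 nm.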

[4] = system: Candida albicans; experiment: Antimicrobial activity against Candida albicans SC5314 dissociated biofilms at cell density of 10^8 cells/ml after 24 hrs by XTT assay; details: SC5314, 24 h
Outline: (§3)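 Biofilms grown from 1 x 10^6 cells/ml in RPMI on polystyrene 96-well plates, 48 h at 37°C in a moist chamber, then washed and scraped into 100 µl RPMI. Cells used undiluted (about 2 x 10^8 cells/ml equivalent) or diluted to a low density set against an A600 standard curve. A twofold drug series was added for 24 h at 37°C. Read-out was XTT/menadione at 490 nm.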

[5] = system: Candida albicans; experiment: Antimicrobial activity against Candida albicans SC5314 intact biofilms after 24 hrs by XTT assay; details: SC5314, 24 h
Outline: (§4)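 Intact biofilms formed from 1 x 10^6 cells/ml in RPMI in polystyrene microtiter wells, 48 h at 37°C in a moist chamber, then washed once and covered with 100 µl RPMI. A twofold drug series was added in the same well for 24 h at 37°C. Metabolic activity was read by XTT (0.5 g/liter, 1 µM menadione, up to 2 h) at 490 nm.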

[6] = system: Candida albicans; experiment: Antimicrobial activity against Candida albicans GDH2346 at planktonic cell density of 10^3 cells/ml after 24 hrs by XTT assay; details: GDH2346, 24 h; outline: as §1
[7] = system: Candida albicans; experiment: Antimicrobial activity against Candida albicans GDH2346 at planktonic cell density of 10^8 cells/ml after 24 hrs by XTT assay; details: GDH2346, 24 h; outline: as §1
[8] = system: Candida albicans; experiment: Antimicrobial activity against Candida albicans GDH2346 dissociated biofilms at cell density of 10^3 cells/ml after 24 hrs by XTT assay; details: GDH2346, 24 h; outline: as §3
[9] = system: Candida albicans; experiment: Antimicrobial activity against Candida albicans GDH2346 dissociated biofilms at cell density of 10^8 cells/ml after 24 hrs by XTT assay; details: GDH2346, 24 h; outline: as §3
[10] = system: Candida albicans; experiment: Antimicrobial activity against Candida albicans GDH2346 intact biofilms after 24 hrs by XTT assay; details: GDH2346, 24 h; outline: as §4
[11] = system: Candida albicans; experiment: Antimicrobial activity against Candida albicans FH1 at planktonic cell density of 10^3 cells/ml after 24 hrs by XTT assay; details: FH1, 24 h
Outline: (§5)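 YNB-grown yeast (50 mM glucose, room temperature, shaken, to ~2 x 10^8 cells/ml) washed into MOPS-buffered RPMI 1640 with L-glutamine and set to the stated density. Exposed to twofold serial drug dilutions (1,024 to 0.0313 µg/ml) at 37°C, 48 h (caspofungin 24 h), with drug-free controls. Read-out: XTT (0.5 g/liter) plus 1 µM menadione, formazan at 490 nm.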

[12] = system: Candida albicans; experiment: Antimicrobial activity against Candida albicans FH1 at planktonic cell density of 10^8 cells/ml after 24 hrs by XTT assay; details: FH1, 24 h; outline: as §1
[13] = system: Candida albicans; experiment: Antimicrobial activity against Candida albicans FH1 dissociated biofilms at cell density of 10^3 cells/ml after 24 hrs by XTT assay; details: FH1, 24 h; outline: as §2
[14] = system: Candida albicans; experiment: Antimicrobial activity against Candida albicans FH1 dissociated biofilms at cell density of 10^8 cells/ml after 24 hrs by XTT assay; details: FH1, 24 h; outline: as §3
[15] = system: Candida albicans; experiment: Antimicrobial activity against Candida albicans FH1 intact biofilms after 24 hrs by XTT assay; details: FH1, 24 h; outline: as §4
[16] = system: Candida albicans; experiment: Antimicrobial activity against fluconazole-resistant Candida albicans FH5 at planktonic cell density of 10^3 cells/ml after 24 hrs by XTT assay; details: FH5, 24 h; outline: as §5
[17] = system: Candida albicans; experiment: Antimicrobial activity against fluconazole-resistant Candida albicans FH5 at planktonic cell density of 10^8 cells/ml after 24 hrs by XTT assay; details: FH5, 24 h; outline: as §5
[18] = system: Candida albicans; experiment: Antimicrobial activity against fluconazole-resistant Candida albicans FH5 dissociated biofilms at cell density of 10^3 cells/ml after 24 hrs by XTT assay; details: FH5, 24 h; outline: as §2
[19] = system: Candida albicans; experiment: Antimicrobial activity against fluconazole-resistant Candida albicans FH5 dissociated biofilms at cell density of 10^8 cells/ml after 24 hrs by XTT assay; details: FH5, 24 h; outline: as §2
[20] = system: Candida albicans; experiment: Antimicrobial activity against fluconazole-resistant Candida albicans FH5 intact biofilms after 24 hrs by XTT assay; details: FH5, 24 h
Outline: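 Biofilm seeded at 1 x 10^6 cells/ml in RPMI in polystyrene microtiter wells and grown 48 h at 37°C in a moist chamber. Washed once and drug added to the same well (twofold dilutions, 1,024 to 0.0313 µg/ml) for 48 h at 37°C (caspofungin 24 h). Read-out: XTT/menadione reduction at 490 nm.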

[21] = system: Candida albicans; experiment: Antimicrobial activity against Cdr1, Cdr2 and Mdr1 deficient Candida albicans DSY1050 at planktonic cell density of 10^3 cells/ml after 24 hrs by XTT assay; details: DSY1050, 24 h; outline: as §1
[22] = system: Candida albicans; experiment: Antimicrobial activity against Cdr1, Cdr2 and Mdr1 deficient Candida albicans DSY1050 at planktonic cell density of 10^8 cells/ml after 24 hrs by XTT assay; details: DSY1050, 24 h; outline: as §1
[23] = system: Candida albicans; experiment: Antimicrobial activity against Cdr1, Cdr2 and Mdr1 deficient Candida albicans DSY1050 dissociated biofilms at cell density of 10^3 cells/ml after 24 hrs by XTT assay; details: DSY1050, 24 h; outline: as §3
[24] = system: Candida albicans; experiment: Antimicrobial activity against Cdr1, Cdr2 and Mdr1 deficient Candida albicans DSY1050 dissociated biofilms at cell density of 10^8 cells/ml after 24 hrs by XTT assay; details: DSY1050, 24 h; outline: as §3
[25] = system: Candida albicans; experiment: Antimicrobial activity against Cdr1, Cdr2 and Mdr1 deficient Candida albicans DSY1050 intact biofilms after 24 hrs by XTT assay; details: DSY1050, 24 h; outline: as §4
[26] = system: Candida albicans; experiment: Antimicrobial activity against Chk1 deficient Candida albicans CHK21 at planktonic cell density of 10^3 cells/ml after 24 hrs by XTT assay; details: CHK21, 24 h; outline: as §5
[27] = system: Candida albicans; experiment: Antimicrobial activity against Chk1 deficient Candida albicans CHK21 at planktonic cell density of 10^8 cells/ml after 24 hrs by XTT assay; details: CHK21, 24 h; outline: as §1
[28] = system: Candida albicans; experiment: Antimicrobial activity against Chk1 deficient Candida albicans CHK21 dissociated biofilms at cell density of 10^3 cells/ml after 24 hrs by XTT assay; details: CHK21, 24 h; outline: as §2
[29] = system: Candida albicans; experiment: Antimicrobial activity against Chk1 deficient Candida albicans CHK21 dissociated biofilms at cell density of 10^8 cells/ml after 24 hrs by XTT assay; details: CHK21, 24 h; outline: as §3
[30] = system: Candida albicans; experiment: Antimicrobial activity against Chk1 deficient Candida albicans CHK21 intact biofilms after 24 hrs by XTT assay; details: CHK21, 24 h; outline: as §4

CC[C@H](C)C[C@H](C)CCCCCCCCC(=O)N[C@H]1C[C@@H](O)[C@@H](NCCN)NC(=O)[C@@H]2[C@@H](O)CCN2C(=O)[C@H]([C@H](O)CCN)NC(=O)[C@H]([C@H](O)[C@@H](O)c2ccc(O)cc2)NC(=O)[C@@H]2C[C@@H](O)CN2C(=O)[C@H]([C@@H](C)O)NC1=O [CASPOFUNGIN]
MIC80 [1]: 0.25 mg/L (≈ 0.229 µM) | MIC80 [2]: > 32 mg/L | MIC80 [3]: 0.5 mg/L (≈ 0.457 µM) | MIC80 [4]: > 32 mg/L | MIC80 [5]: > 32 mg/L | MIC80 [6]: 0.125 mg/L (≈ 0.114 µM) | MIC80 [7]: > 32 mg/L | MIC80 [8]: 0.25 mg/L (≈ 0.229 µM) | MIC80 [9]: > 32 mg/L | MIC80 [10]: > 32 mg/L | MIC80 [11]: 0.5 mg/L (≈ 0.457 µM) | MIC80 [12]: > 32 mg/L | MIC80 [13]: 0.5 mg/L (≈ 0.457 µM) | MIC80 [14]: > 32 mg/L | MIC80 [15]: > 32 mg/L | MIC80 [16]: 0.5 mg/L (≈ 0.457 µM) | MIC80 [17]: > 32 mg/L | MIC80 [18]: 0.5 mg/L (≈ 0.457 µM) | MIC80 [19]: > 32 mg/L | MIC80 [20]: > 32 mg/L | MIC80 [21]: 0.25 mg/L (≈ 0.229 µM) | MIC80 [22]: > 32 mg/L | MIC80 [23]: 0.25 mg/L (≈ 0.229 µM) | MIC80 [24]: > 32 mg/L | MIC80 [25]: > 32 mg/L | MIC80 [26]: 0.5 mg/L (≈ 0.457 µM) | MIC80 [27]: > 32 mg/L | MIC80 [28]: 0.5 mg/L (≈ 0.457 µM) | MIC80 [29]: > 32 mg/L | MIC80 [30]: > 32 mg/L
